A selection: hits, their analogues and other compounds. The true share with any hit is near 1.9%.
MT stabilizer – stabilizes microtubules in HeLa cells | HeLa tubulin immunostaining HCS, 24 h; share of cells brighter than vehicle mean+2SD | % tubulin-high responders, % at 10 µM | 200,000 tested, 0.83% active;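 active = plate Z-score above 3 for both tubulin-high and condensed-nucleus cell shares, with cell loss under 80%, at 10 µM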;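 also: anti alpha tubulin signal scored within the nucleus-defined area of each cell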
ROMK mod – human ROMK K+ channel modulation, primary screen | 130,000 tested, 2% active | AID 1918 | P48048 | B-score at 10 µM | Tet-inducible ROMK, thallium flux fluorescence; actives lie on both sides;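 active = signal ratio slope over the read window, or its plate-corrected B-score, at least 3 SD from the plate mean, either direction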;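 also: B-score of the F/F0 ratio slope over 7 to 12 s after thallium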
Target sequence (P48048 whole entry, looked up): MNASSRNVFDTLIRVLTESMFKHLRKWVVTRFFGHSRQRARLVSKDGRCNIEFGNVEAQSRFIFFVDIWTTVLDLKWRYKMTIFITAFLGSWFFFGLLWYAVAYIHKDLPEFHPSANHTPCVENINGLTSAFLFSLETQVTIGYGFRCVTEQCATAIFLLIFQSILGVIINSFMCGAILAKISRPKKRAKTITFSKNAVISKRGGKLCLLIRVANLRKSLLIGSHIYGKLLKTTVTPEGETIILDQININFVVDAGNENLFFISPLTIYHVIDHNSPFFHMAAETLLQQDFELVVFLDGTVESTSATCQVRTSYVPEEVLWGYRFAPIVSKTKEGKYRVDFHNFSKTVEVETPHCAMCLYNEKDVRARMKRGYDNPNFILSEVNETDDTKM
b-catenin transl – beta-catenin nuclear translocation modulation. HeLa beta-catenin nuclear translocation, immunofluorescence imaging. 190,000 tested, 0.3% active. nuclear translocation activity, % at 5 µM;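 active = nuclear translocation activity above 50% at 5 µM, with a well cell count of 50 or more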;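 also: per-cell ratio of nuclear to cytoplasmic median beta-catenin stain intensity; plate controls were DMSO negative control for no effect and GSK-3 inhibitor IX positive control for full effect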
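Read-out: Nuclear/cytoplasmic beta-catenin signal ratio, % activation | Assay system: Human HeLa cell line | Times: 24 h compound exposure at 37°C, 5% CO2 | Signal: Fluorescence imaging of beta-catenin antibody stain plus DAPI | Dosing: 5 µM primary, 0.02–20 µM confirmation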
* = called active by the depositor; . = not tested or not shown.

SMILES | MT stabilizer | ROMK mod | b-catenin transl
Cc1ccc(-n2nnc(-c3nccn3C)n2)cc1 | 2 | . | -1
C#CCOC(=O)Nc1ccc(=O)n(Cc2c(Cl)cccc2Cl)c1 | 1 | . | .
O=C(C[n+]1cccc2ccccc21)c1ccccc1 | 2 | 0.43 | -3
CCN(CC(=O)Nc1ccccc1SC)Cc1nc2ccccc2c(=O)[nH]1 | . | . | 2
Cc1nn(-c2ccc(F)cc2)c(C)c1NS(=O)(=O)c1ccc2ccccc2c1 | 26* | . | -1
CCCc1nn(C)c(C(=O)Nc2ccccc2)c1Cl | 4 | . | -2
CN(CC(=O)Nc1cccc(F)c1)C(=O)CCCc1cccs1 | 3 | . | -1
C=C(C)COc1ccc(-c2[nH]ncc2-c2ccccc2OC)c(O)c1 | 29* | 0.47 | -3
Nc1nc2ccccc2n1C(=O)c1ccc(F)cc1 | 2 | 1.2 | 2
CC(=O)Nc1ccc(NC(=O)c2c(C)nn(-c3ccccc3)c2Cl)cc1C | 3 | 2.6 | 1
COC(=O)c1ccc(Cl)c(NS(=O)(=O)c2ccc3c(c2)OCCO3)c1 | 39* | . | .
CCCN(Cc1ccccc1)C(=S)NC(=O)c1ccccc1[N+](=O)[O-] | 1 | 4.5* | -3
CCCc1cc(-c2[nH]ncc2-c2ccc3c(c2)OCCCO3)c(O)cc1OC | 47* | . | 3
Cc1ccc2cc(/C=C3\N=C(c4ccccc4)OC3=O)c(N3CCOCC3)nc2c1 | 4 | -5.9* | -3
O=C(CCn1c(=O)oc2ccccc21)N1CCN(c2ccccc2F)CC1 | 5 | -0.19 | -2
C=CCc1cccc([C@@H]2[C@@H](C)CC[C@H]3C(=O)N4[C@@H](c5cc(OC)c(OC)c(OC)c5)c5[nH]c6ccccc6c5C[C@H]4C(=O)N23)c1 | 5 | 0.018 | .
Cc1c(Cl)c([N+](=O)[O-])nn1CC(=O)Nc1ccc2c(c1)OCO2 | 3 | -0.17 | .
CC1CCCCC1NC(=O)CN1CCN(Cc2ccccc2Cl)C1=O (centres undefined) | 5 | -2 | -3
CC(C)(C)NC(=O)C(=O)NN=C1CCCCCCCCCCC1 | 4 | -0.14 | -1
CC(CCc1ccccc1)NCC#N (centres undefined) | . | 0.09 | 1
CCOC(=O)C1C(c2cccnc2)NC(=O)NC1(O)C(F)(F)F (centres undefined) | 17* | -0.47 | -2
CC(C)CCNC(=O)CNC(=S)N(Cc1ccccc1)Cc1cccnc1 | 2 | -0.055 | -3
COc1ccc(OC)c(Nc2cc(C)nc3nc(C)nn23)c1 | 16* | . | 8
COc1ccccc1Nc1ccncc1[N+](=O)[O-] | 2 | -0.065 | 0
Cc1nc(C(F)(F)F)nc(Nc2ccc(N=Nc3ccccc3)cc2)c1C#N | 4 | . | -1
SMILES | MT stabilizer | ROMK mod | b-catenin transl
C=COC(=O)CSc1nc(-c2cccs2)ccc1C#N | 9 | 0.84 | -1
COn1c(SCc2ccc(C)cc2C)nc2ccccc2c1=O | 41* | . | 51*
COc1ccc(C2=NOC(C(=O)NCc3ccc(F)cc3)C2)cc1OC (centres undefined) | 14* | . | 56*
CCCCC1(C)NC(=S)N2N1C(=S)NC2(C)CCCC (centres undefined) | . | -0.035 | -1
CCOC(=O)c1c2ccc(OCC(=O)N/N=C/c3ccc(C)cc3)cc2n2ccccc12 | 10 | . | 4
FC(F)(F)c1cccc(NC(=S)NCCN2CCOCC2)c1 | 2 | . | -2
O=C(c1sc2cccc(F)c2c1Cl)N1CCN(c2ncccn2)CC1 | 3 | . | -2
CCOC(=O)Nc1ccc2nc(N3CCCCCC3)sc2c1 | . | . | 84*
COc1cc(C2=NOC(C(=O)NCc3ccccn3)C2)cc(OC)c1OC (centres undefined) | 1 | -0.12 | 3
Cc1ccc(C(=O)N2CCc3ccccc32)o1 | 6 | -0.51 | 1
COc1cccc(NC(=S)/C(=C(\[O-])c2ccc([N+](=O)[O-])cc2)[n+]2ccccc2)c1 | 2 | 1.1 | 0
C=CCN(Cc1nc(-c2ccc(OC)c(OC)c2)oc1C)C1CCS(=O)(=O)C1 (centres undefined) | 2 | . | 0
CCOC(=O)C1(CCOc2ccccc2)CCN(Cc2ccncc2)CC1 | 4 | . | 1
FC(F)(F)c1cc(-c2ccco2)nc(NCc2cccnc2)n1 | 6 | 0.031 | 61*
Cc1ccc(NS(=O)(=O)c2ccccc2)c2c1CC(C)(C)O2 | 27* | 0.044 | -2
